# Source: ChEMBL document CHEMBL1144333, “Dipyridyl amides: potent metabotropic glutamate subtype 5 (mGlu5) receptor antagonists” (Bioorg Med Chem Lett, 2005)
# Columns and labels:
# [1] = target: T1, Metabotropic glutamate receptor 5 (Homo sapiens, UniProt P41594); test: Inhibitory concentration against human recombinant metabotropic glutamate receptor 5 (mGlu5) in Ltk cells determined using fluorescence detection method; assay type: cell-based
# Summary of the method: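 Automated functional Ca2+ flux assay in Ltk cells stably expressing human recombinant mGlu5. Changes in cytosolic Ca2+ were read by fluorescence with the Ca2+-sensitive dye fura-2. IC50 values are means of two to three experiments.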
# [2] = target: T1, Metabotropic glutamate receptor 5; test: Inhibitory concentration against human recombinant metabotropic glutamate receptor 5 (mGlu5) in Ltk cells determined using fluorescence detection method; IA=Inactive; assay type: cell-based
# Summary of the method: (§1)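 Automated functional Ca2+ flux assay in Ltk cells stably expressing human recombinant mGlu5. Changes in cytosolic Ca2+ were read by fluorescence with the Ca2+-sensitive dye fura-2. IC50 values are means of two to three experiments. Compounds were called not active when IC50 > 10 μM.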
# [3] = High plasma clearance in rat was determined; assay type: ADME, organism-based; details: read-out: Clp
# [4] = Modest half life in rat was determined; assay type: ADME; details: in vivo
# [5] = Oral bioavailability in rat; LOQ = limit of quantitation; assay type: ADME, organism-based; details: in vivo
# [6] = Modest half life in rat was determined; LOQ = limit of quantitation; assay type: ADME; details: in vivo
# [7] = target: T1, Metabotropic glutamate receptor 5; test: Inhibitory concentration against human recombinant metabotropic glutamate receptor 5 (mGlu5) in Ltk cells determined using fluorescence detection method; NA=Not Active; assay type: cell-based; summary of the method: as §1
# [8] = Modest half life was determined; assay type: ADME; details: rat
# [9] = Low oral bioavailability was determined; assay type: ADME, organism-based; details: rat, in vivo
# [10] = High plasma clearance was determined; assay type: ADME, organism-based; details: rat, read-out: Clp
# T1 sequence (P41594 whole entry): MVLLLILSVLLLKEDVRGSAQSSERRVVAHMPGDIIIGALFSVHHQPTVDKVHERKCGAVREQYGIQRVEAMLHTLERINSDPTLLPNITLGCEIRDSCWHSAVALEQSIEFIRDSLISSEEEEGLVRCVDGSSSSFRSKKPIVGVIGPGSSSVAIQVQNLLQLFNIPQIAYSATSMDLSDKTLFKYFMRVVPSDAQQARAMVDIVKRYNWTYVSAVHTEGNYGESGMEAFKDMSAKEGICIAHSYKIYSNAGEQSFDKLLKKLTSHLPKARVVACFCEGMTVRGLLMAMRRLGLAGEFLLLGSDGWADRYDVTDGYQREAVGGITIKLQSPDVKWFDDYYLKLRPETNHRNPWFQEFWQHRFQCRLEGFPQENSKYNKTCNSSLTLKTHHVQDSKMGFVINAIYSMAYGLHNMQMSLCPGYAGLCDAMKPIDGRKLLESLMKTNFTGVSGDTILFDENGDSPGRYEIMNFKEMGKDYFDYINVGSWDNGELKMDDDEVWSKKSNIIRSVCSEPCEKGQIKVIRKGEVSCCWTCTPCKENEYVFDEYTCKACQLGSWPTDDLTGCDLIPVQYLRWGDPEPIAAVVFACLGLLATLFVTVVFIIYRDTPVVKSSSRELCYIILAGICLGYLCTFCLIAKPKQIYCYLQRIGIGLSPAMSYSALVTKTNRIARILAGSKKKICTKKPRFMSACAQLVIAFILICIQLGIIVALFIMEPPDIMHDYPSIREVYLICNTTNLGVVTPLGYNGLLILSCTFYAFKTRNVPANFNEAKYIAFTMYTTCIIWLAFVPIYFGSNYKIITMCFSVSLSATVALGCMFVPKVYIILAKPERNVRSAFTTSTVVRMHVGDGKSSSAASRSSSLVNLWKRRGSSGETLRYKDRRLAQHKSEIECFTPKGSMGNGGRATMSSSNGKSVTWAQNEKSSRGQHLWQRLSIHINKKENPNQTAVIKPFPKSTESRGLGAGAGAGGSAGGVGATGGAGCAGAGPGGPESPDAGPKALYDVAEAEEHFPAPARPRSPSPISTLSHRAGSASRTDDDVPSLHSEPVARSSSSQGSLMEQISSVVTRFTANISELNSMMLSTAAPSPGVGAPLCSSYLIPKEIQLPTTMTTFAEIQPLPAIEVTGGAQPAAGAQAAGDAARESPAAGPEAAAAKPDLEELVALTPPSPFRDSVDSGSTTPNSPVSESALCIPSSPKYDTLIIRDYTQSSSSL
IC50 [1] [nM],Structure (SMILES),also measured
145,CNc1ncc(Cl)nc1C(=O)Nc1ccccn1,
,Cc1cccc(N(C)C(=O)c2nc(C)cnc2N)n1,IC50 [2]: Not Active
11,Cc1cccc(NC(=O)c2nc(C)ccc2Nc2cccnc2)n1,clearance [3]: 176 mL/min/kg; half-life [4]: 1.25 h
134,CN(C)c1nc(N)c(C(=O)Nc2ccccn2)nc1Cl,
23,CC(C)Nc1nc(N)c(C(=O)Nc2ccccn2)nc1Cl,
158,CN(C)c1ncc(C(=O)Nc2ccccn2)nc1Cl,
3800,Nc1nc(N)c(C(=O)Nc2ccccn2)nc1Cl,
,O=C(Nc1ccccn1)c1cccc(Br)c1,IC50 [2]: Not Active
7,Cc1cccc(NC(=O)c2nc(C)ccc2O)n1,F [5]: Limit of quantification; clearance [3]: > 100 mL/min/kg; T1/2 [6]: Limit of quantification
,CN(C)c1ncc(Br)nc1C(=O)Nc1ccccn1,IC50 [7]: Not Active
254,O=C(Nc1ccccn1)c1cncc(Cl)n1,
22,Cc1cccc(NC(=O)c2nc(C)ccc2N)n1,
105,Cc1ccc(O)c(C(=O)Nc2cccc(C)n2)c1,
5080,CN(C)c1cnc(C(=O)Nc2ccccn2)c(N)n1,
3540,Nc1nccnc1C(=O)Nc1ccccn1,
5,Cc1cccc(NC(=O)c2nc(Cl)cnc2N)n1,
8,Cc1cccc(NC(=O)c2nc(C)cnc2N)n1,
28,Cc1cnc(N)c(C(=O)Nc2ccccn2)n1,half-life [8]: 4.4 h; bioavailability [9]: 20%; clearance [10]: 56 mL/min/kg
32,Cc1cccc(NC(=O)c2cccc(C)n2)n1,
11,Nc1ncc(Cl)nc1C(=O)Nc1ccccn1,
,O=C(Nc1ccccn1)c1cncc(Br)c1,IC50 [2]: Not Active
12,Nc1ncc(Br)nc1C(=O)Nc1ccccn1,
165,Cc1cncc(C(=O)Nc2ccccn2)n1,
103,Nc1nc(N2CCCCC2)c(Cl)nc1C(=O)Nc1ccccn1,
21,Cc1cccc(NC(=O)c2cccc(Br)n2)n1,
,O=C(Nc1ccccn1)c1cnccn1,IC50 [7]: Not Active
